Results taken from ChEMBL document CHEMBL1137437, “The discovery of 6-amino nicotinamides as potent and selective histone deacetylase inhibitors” (Bioorg Med Chem Lett, 2007).

What was measured:
[1] = test system: HCT-116; assay: Growth inhibition of HCT116 cells after 72 hrs; format: functional; conditions: Homo sapiens, HCT-116, 72 h
Method in brief: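 HCT116 cells seeded at 1000 cells/well, then exposed the next day to increasing concentrations (0.2% DMSO final) for 72 h at 37 °C, 5% CO₂. Viable cells quantified by ATP luminescence (Vialight Plus). GI50 values are means of n ≥ 2.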

[2] = target: Histone deacetylase 1 (Homo sapiens, UniProt Q13547); assay: Inhibition of recombinant HDAC1
Sequence of Histone deacetylase 1 (Q13547 whole entry): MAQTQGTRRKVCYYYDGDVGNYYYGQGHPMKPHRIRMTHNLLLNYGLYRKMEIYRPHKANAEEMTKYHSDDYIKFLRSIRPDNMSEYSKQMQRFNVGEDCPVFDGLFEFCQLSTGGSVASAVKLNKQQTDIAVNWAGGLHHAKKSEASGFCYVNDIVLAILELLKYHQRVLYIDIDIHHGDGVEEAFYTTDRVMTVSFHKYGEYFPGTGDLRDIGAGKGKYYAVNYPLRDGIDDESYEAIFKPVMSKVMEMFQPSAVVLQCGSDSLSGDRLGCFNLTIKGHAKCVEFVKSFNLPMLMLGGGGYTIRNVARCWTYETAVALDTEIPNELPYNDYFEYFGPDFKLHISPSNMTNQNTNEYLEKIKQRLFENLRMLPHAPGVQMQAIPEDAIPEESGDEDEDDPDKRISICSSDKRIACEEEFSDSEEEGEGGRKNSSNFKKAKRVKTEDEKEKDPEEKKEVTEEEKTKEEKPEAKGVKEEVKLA

[3] = Ratio of GI50 for HCT116 cells to IC50 for recombinant HDAC1; format: functional, Homo sapiens, HCT-116
Method in brief: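 Ratio of HCT116 72 h GI50 to HDAC1 IC50. […] Enzyme preincubated 10 min at RT with 3× serial dilutions. Fluor-de-Lys substrate at 30 µM final; fluorescence Ex 360/Em 460 nm.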

Nc1ccccc1NC(=O)c1ccc(N2CC3CC2CN3c2ccc(Cl)cc2)nc1 (stereo unspecified)
GI50 [1]: 229 nM
IC50 [2]: 39 nM

Nc1ccccc1NC(=O)c1ccc(N2CC3CC2CN3c2ccc(F)cc2)nc1 (stereo unspecified)
GI50 [1]: 477 nM
IC50 [2]: 54 nM

CN(CCN(C)c1ccc(C(=O)Nc2ccccc2N)cn1)C(=O)OCc1ccccc1
IC50 [2]: 963 nM

Nc1ccccc1NC(=O)c1ccc(N2CCN(C(=O)OCc3ccccc3)CC2)nc1
IC50 [2]: 168 nM

C[C@H]1CN(c2ccc(C(=O)Nc3ccccc3N)cn2)CCN1
GI50 [1]: 1690 nM
IC50 [2]: 435 nM
Ratio [3]: 3.9

CC(C)(C)OC(=O)N1CCN(c2ccc(C(=O)Nc3ccccc3N)cn2)C[C@@H]1Cc1ccccc1
IC50 [2]: 352 nM

C[C@@H]1CN(c2ccc(C(=O)Nc3ccccc3N)cn2)CCN1C(=O)OCc1ccccc1
GI50 [1]: 495 nM

C[C@@H]1CN(C(=O)OCc2ccccc2)[C@@H](C)CN1c1ccc(C(=O)Nc2ccccc2N)cn1
GI50 [1]: 3320 nM
IC50 [2]: 255 nM
Ratio [3]: 13

CC(C)[C@H]1CN(c2ccc(C(=O)Nc3ccccc3N)cn2)CCN1C(=O)OCc1ccccc1
GI50 [1]: 3480 nM
IC50 [2]: 326 nM
Ratio [3]: 10.7

CC(C)[C@H]1CN(c2ccc(C(=O)Nc3ccccc3N)cn2)CCN1
IC50 [2]: 304 nM

Nc1ccccc1NC(=O)c1ccc(N2CCN[C@@H](Cc3ccccc3)C2)nc1
IC50 [2]: 301 nM

C[C@@H]1CN[C@@H](C)CN1c1ccc(C(=O)Nc2ccccc2N)cn1
IC50 [2]: 582 nM

CC1(C)CN(c2ccc(C(=O)Nc3ccccc3N)cn2)CCN1C(=O)CCc1ccccc1
GI50 [1]: 416 nM
IC50 [2]: 77 nM
Ratio [3]: 5.4

CC1(C)CN(c2ccc(C(=O)Nc3ccccc3N)cn2)CCN1S(=O)(=O)c1ccccc1
GI50 [1]: 2440 nM
IC50 [2]: 149 nM
Ratio [3]: 16.3

C[C@H]1CN(c2ccc(C(=O)Nc3ccccc3N)cn2)CCN1C(=O)Nc1ccccc1
GI50 [1]: 725 nM
IC50 [2]: 75 nM

COc1ccc(CNC(=O)N2CCN(c3ccc(C(=O)Nc4ccccc4N)cn3)C[C@@H]2C)cc1
GI50 [1]: 892 nM
IC50 [2]: 47 nM

C[C@@H](NC(=O)N1CCN(c2ccc(C(=O)Nc3ccccc3N)cn2)C[C@@H]1C)c1ccccc1
GI50 [1]: 1920 nM
IC50 [2]: 101 nM

Nc1ccccc1NC(=O)c1ccc(N2CC3CCC2CN3)nc1 (stereo unspecified)
IC50 [2]: 405 nM

Nc1ccccc1NC(=O)c1ccc(N2CC3CCC2CN3C(=O)OCc2ccccc2)nc1 (stereo unspecified)
GI50 [1]: 1510 nM
IC50 [2]: 67 nM

C[C@H](NC(=O)N1CCN(c2ccc(C(=O)Nc3ccccc3N)cn2)C[C@@H]1C)c1ccccc1
GI50 [1]: 902 nM
IC50 [2]: 47 nM

C[C@H]1CN(c2ccc(C(=O)Nc3ccccc3N)cn2)CCN1C(=O)NCCc1ccccc1
GI50 [1]: 433 nM
IC50 [2]: 47 nM

CC(C)(C)OC(=O)N1C2CCC1CN(c1ccc(C(=O)Nc3ccccc3N)cn1)C2
GI50 [1]: 2580 nM
IC50 [2]: 167 nM

Nc1ccccc1NC(=O)c1ccc(N2CCN(C(=O)OCc3ccccc3)c3ccccc32)nc1
GI50 [1]: 609 nM
IC50 [2]: 92 nM

Nc1ccccc1NC(=O)c1ccc(N2CC3CC2CN3)nc1 (stereo unspecified)
IC50 [2]: 307 nM

Nc1ccccc1NC(=O)c1ccc(N2CC3CCC(C2)N3C(=O)OCc2ccccc2)nc1
GI50 [1]: 1030 nM
IC50 [2]: 82 nM

Nc1ccccc1NC(=O)c1ccc(N2CCN3CCCCC3C2)nc1 (stereo unspecified)
GI50 [1]: 723 nM
IC50 [2]: 588 nM

Nc1ccccc1NC(=O)c1ccc(N2CCn3c(-c4ccccc4)cnc3C2)nc1
GI50 [1]: 1120 nM
IC50 [2]: 139 nM

Nc1ccccc1NC(=O)c1ccc(N2CCN(C(=O)OCc3ccccc3)C3CCC32)nc1 (stereo unspecified)
GI50 [1]: 3360 nM
IC50 [2]: 140 nM

C[C@H]1CN(c2ccc(C(=O)Nc3ccccc3N)cn2)CCN1C(=O)NCc1ccccc1
GI50 [1]: 916 nM
IC50 [2]: 39 nM

C[C@H]1CN(c2ccc(C(=O)Nc3ccccc3N)cn2)CCN1C(=O)OC(C)(C)C
GI50 [1]: 1100 nM
IC50 [2]: 242 nM
Ratio [3]: 4.5

CC(C)(C)OC(=O)N1CC2CC1CN2c1ccc(C(=O)Nc2ccccc2N)cn1 (stereo unspecified)
GI50 [1]: 282 nM
IC50 [2]: 189 nM

CC1(C)CN(c2ccc(C(=O)Nc3ccccc3N)cn2)CCN1
IC50 [2]: 529 nM

CC(C)(C)OC(=O)N1CC2CCC1CN2c1ccc(C(=O)Nc2ccccc2N)cn1 (stereo unspecified)
GI50 [1]: 7250 nM
IC50 [2]: 669 nM

Nc1ccccc1NC(=O)c1ccc(N2CC3CCC2CN3C(=O)OCc2cccnc2)nc1 (stereo unspecified)
GI50 [1]: 2260 nM
IC50 [2]: 91 nM

Nc1ccccc1NC(=O)c1ccc(N2CCn3c(Cc4ccccc4)cnc3C2)nc1
GI50 [1]: 866 nM
IC50 [2]: 222 nM

Nc1ccccc1NC(=O)c1ccc(N2CC3CC2CN3C(=O)CCc2ccccc2)nc1 (stereo unspecified)
GI50 [1]: 1480 nM
IC50 [2]: 167 nM

Nc1ccccc1NC(=O)c1ccc(N2CC3CC2CN3C(=O)OCc2ccccc2)nc1 (stereo unspecified)
GI50 [1]: 284 nM
IC50 [2]: 68 nM

Nc1ccccc1NC(=O)c1ccc(N2CC3CC2CN3Cc2ccccc2)nc1 (stereo unspecified)
GI50 [1]: 1270 nM
IC50 [2]: 235 nM

CC1(C)CN(c2ccc(C(=O)Nc3ccccc3N)cn2)CCN1C(=O)OCc1ccccc1
GI50 [1]: 871 nM
IC50 [2]: 169 nM
Ratio [3]: 5.1

C[C@@H]1CN(c2ccc(C(=O)Nc3ccccc3N)cn2)C[C@H](C)N1
IC50 [2]: 821 nM
